Experiment [1] can be described thus: inhibitors of TNFa-induced NFkB p65 translocation, primary screen, imaging, HUVEC, MLSMR starter and 10KST1 sets (AID 438;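 active = inhibition above 20% together with a positive visual image hit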;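 also: compound added about 3h40 before a 20 min TNFalpha stimulation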;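 as to inhibition: signal is the nuclear over cytoplasmic p65 intensity ratio per well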). The note with it: HUVEC TNFa-induced p65 nuclear translocation; cell count: measured here: nuclei count (cytotoxicity indicator), at 2.08 µM; inhibition: at 2 µM, stronger effect = higher value, 0% TNFa-plus-vehicle, 100% no-TNFa wells.
Experiment [2] can be described thus: endothelial E-selectin expression blockers – imaging, HUVEC, immunofluorescence, MLSMR starter and 10KST1 sets, primary screen (AID 487;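 active = visually confirmed hit in the image check and inhibition above 20%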;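 as to inhibition: signal is fraction of cell area covered by stained E-selectin grains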;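 as to nuclei count: 100% = median nuclei count of all wells on the same plate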). The following applies: HUVEC TNFalpha-induced E-selectin immunofluorescence imaging, at 2 µM; inhibition: stronger effect = higher value; nuclei count: measured here: cell number, toxicity.
The nature of experiment [3]: Primary imaging screen for DUSP6 inhibitors that restore phospho-Erk in transfected HeLa cells, chemical complementation (AID 609;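 active = compounds giving at least 50% inhibition in the cell-based MKP-3 phosphatase rescue imaging test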;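 as to inhibition: phospho-Erk level distribution per well compared with pooled transfected vehicle control wells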). The following applies: HeLa MKP-3 transfected, phospho-Erk imaging KS statistic, at 10 µM, cells stimulated with TPA for 15 min.
In experiment [4] the target is Dual specificity protein phosphatase 6 (Homo sapiens) (UniProt Q16828). The description is as above. The following applies: HeLa MKP-3 transfected, phospho-Erk imaging KS statistic; at 10 µM; stronger effect = higher value; cells stimulated with TPA for 15 min.
For experiment [5], the target named is Voltage-gated potassium channel subunit beta-2 (Rattus norvegicus) (UniProt P62483). In words: inhibitors of rat Kvbeta2 reductase activity – biochemical, NADPH fluorescence, primary screen (AID 622;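 active = fluorescence slope higher than the sample average by over 3 SD, cut at about -0.22 in these data, passing the limit was not always enough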;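 also: slope of raw intensity against log time taken from 70 to 1610 s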). The following applies: recombinant KvBeta, 4-cyanobenzaldehyde reduction, at 10 µM, stronger effect = higher value.
For experiment [6] the target is unchanged. The experiment can be described thus: enhancers of rat Kvbeta2 NADPH turnover – biochemical, NADPH fluorescence, primary screen (AID 623;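 active = NADPH fluorescence slope more negative than the mean of all samples by about 3 SD, 99.7% confidence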;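 also: fluorescence intensity change per second fitted from 20 to 320 s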). The following applies: Recombinant KvBeta, NADPH fluorescence decrease slope, 10 min; at 10 µM; stronger effect = lower value.
The target in experiment [7] is Alpha-2C adrenergic receptor (Homo sapiens) (UniProt P18825). The experiment can be described thus: compounds altering alpha2C-coupled GIRK flux – cell-based, HEK293 alpha2C/GIRK1/2, thallium flux, primary screen (AID 624).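 Also: slope of fluorescence ratio to pre-addition baseline per second over 15 to 24 s.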 The note with it: thallium flux BTC fluorescence, at 10 µM, actives lie on both sides.
A short description of experiment [8]: inhibitors of larval lipid processing in zebrafish, primary screen, whole organism, PED6 fluorescence, gall bladder and intestine (AID 686;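 active = a full or partial loss of lipid-probe fluorescence in the fish gall bladder, intestine or both, judged by eye; inactive = no fluorescence loss, or compound toxic to the fish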;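 also: signal comes from phospholipase A2 cleavage of quenched PED6 carried via bile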). The following applies: Zebrafish larvae PED6 lipid processing, fluorescence scoring; screened at 20 µM (by protocol). In a few lines: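 Doses: 20 µM single dose. Test system: live zebrafish larvae aged 5-7 days, whole organism. Quantity: five larvae per well. Measured by: By-eye fluorescence microscopy. Reagent: ingested quenched lipid PED6 at 100 nM. Read-out: visual per-well fluorescence inhibition score. Times: overnight exposure of larvae to compound plus PED6.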

A short description of experiment [9]: loss of swimming-algae plug formation – whole organism, Chlamydomonas reinhardtii, WT vs cilia-less mutant, absorbance, 96-well, primary screen (AID 463189;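 active = inhibition at or above 50% relative to wild type and mutant plate controls; inactive = inhibition below 50%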;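 also: 0% = wild type cc124 cells in DMSO and 100% = ciliumless bld1 mutant cells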). The note with it: Chlamydomonas reinhardtii gravitaxis, OD600 absorbance, 2 days; at 10 µM; stronger effect = higher value.
Where [10] appears, read: measured here: cell density z-score.
The mark [11] stands for this setting: measured here: nuclear c-Myc green intensity z-score.
[12] abbreviates: measured here: nuclear pErk red intensity z-score, stronger effect = higher value.

We go through 7 molecules from PubChem BioAssay.

One may read the inhibition as the change of the read-out against control, counted positive when it falls.

The source made the active and inactive calls.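 The calls were made as follows, unless noted: active = fluorescence slope after compound addition differing from the mean of all screened samples at 99.7% confidence, in either direction; inactive = the rest.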

Chain of Dual specificity protein phosphatase 6 (Homo sapiens) (Q16828 whole entry, looked up): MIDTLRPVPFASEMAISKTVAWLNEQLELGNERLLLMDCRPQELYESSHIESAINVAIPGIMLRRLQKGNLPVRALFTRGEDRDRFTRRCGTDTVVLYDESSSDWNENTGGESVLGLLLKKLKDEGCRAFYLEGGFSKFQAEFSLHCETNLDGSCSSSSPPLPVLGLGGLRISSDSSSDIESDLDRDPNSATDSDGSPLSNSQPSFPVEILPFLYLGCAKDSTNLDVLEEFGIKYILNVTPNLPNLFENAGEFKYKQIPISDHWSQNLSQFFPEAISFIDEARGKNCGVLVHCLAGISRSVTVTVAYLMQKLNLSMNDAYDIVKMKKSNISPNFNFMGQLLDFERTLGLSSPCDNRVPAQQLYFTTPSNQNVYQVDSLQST
Chain of Alpha-2C adrenergic receptor (Homo sapiens) (P18825 whole entry, looked up): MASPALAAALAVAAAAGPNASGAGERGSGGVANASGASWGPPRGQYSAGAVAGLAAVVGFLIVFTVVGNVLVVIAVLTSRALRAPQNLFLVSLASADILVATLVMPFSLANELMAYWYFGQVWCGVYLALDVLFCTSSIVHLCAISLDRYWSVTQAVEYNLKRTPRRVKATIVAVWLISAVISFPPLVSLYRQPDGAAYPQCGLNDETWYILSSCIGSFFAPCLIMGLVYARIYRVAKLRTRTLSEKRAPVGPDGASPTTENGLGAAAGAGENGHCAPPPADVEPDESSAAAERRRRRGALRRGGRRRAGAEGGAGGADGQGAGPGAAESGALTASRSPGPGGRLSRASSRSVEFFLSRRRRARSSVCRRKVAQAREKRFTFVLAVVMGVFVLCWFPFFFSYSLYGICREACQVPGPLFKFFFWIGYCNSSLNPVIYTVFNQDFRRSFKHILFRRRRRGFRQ
Chain of Voltage-gated potassium channel subunit beta-2 (Rattus norvegicus) (P62483 whole entry, looked up): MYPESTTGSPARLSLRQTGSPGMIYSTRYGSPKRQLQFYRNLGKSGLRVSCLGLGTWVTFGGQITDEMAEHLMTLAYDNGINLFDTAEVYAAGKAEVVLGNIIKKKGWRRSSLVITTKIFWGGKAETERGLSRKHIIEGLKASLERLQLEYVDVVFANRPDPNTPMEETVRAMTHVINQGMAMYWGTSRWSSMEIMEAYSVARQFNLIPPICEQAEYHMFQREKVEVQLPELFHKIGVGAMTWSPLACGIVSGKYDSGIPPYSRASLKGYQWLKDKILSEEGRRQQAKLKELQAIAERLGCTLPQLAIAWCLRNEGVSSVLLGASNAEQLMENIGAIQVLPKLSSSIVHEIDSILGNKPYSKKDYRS

On to `Cn1c2ccccc2c2nn(-c3ccccc3)c(=O)cc21`, for which the cell count in experiment [1] came to 304. Moreover, the inhibition was -5% (inactive) in [1], -28.5% (inactive) in experiment [2], -8.59% (inactive) in [4] and -13.4% (inactive) in experiment [9]. This molecule came in with a nuclei count in experiment [2] of 94.5%. Also, the z-score in experiment [3] (setting [10]) was -1.04; in [3] (setting [11]), 0.853; in experiment [3] (setting [12]), -0.375. Besides, the fluorescence slope in experiment [5] is -0.441 (inactive). Also, in experiment [6], the NADPH fluorescence slope was -0.000115 (inactive). Moreover, the slope in experiment [7] was 0.00467 (inactive). Besides, the call in experiment [8] was inactive.
With `Cc1cc(C)n(CC(=O)N2c3ccccc3Sc3ccccc32)n1`, the cell count in [1] came out at 563. Besides, the inhibition in experiment [1] was -0.4% (inactive); in experiment [2] it was -139% (inactive); in experiment [4], 15.9% (inactive); in [9], 14.7% (inactive). In experiment [2], this molecule returned a nuclei count of 139%. For the same molecule, the figures for the z-score in experiment [3] (setting [10]), in experiment [3] (setting [11]) and in experiment [3] (setting [12]) were 0.655, 0.867 and -0.852, respectively. Moreover, in experiment [5], the fluorescence slope was -0.508 (inactive). Moreover, the NADPH fluorescence slope in experiment [6] is -4.4e-05 (inactive). The slope in [7] is 0.00518 (inactive). Also, the call in [8] was inactive.
On to `CN1CCC2(CC1)C1CN(C)CC=C1C(C#N)=C(N)C2(C#N)C#N` (stereo unspecified), for which the cell count in experiment [1] stood at 542. For the same molecule, the inhibition in [1] is -8.9% (inactive); in experiment [2], -165% (inactive); in [4], 2.46% (inactive); in experiment [9], 11.5% (inactive). This molecule also registered a nuclei count in [2] of 198%. Further, the z-score in [3] (setting [10]) is -1.09; in experiment [3] (setting [11]), 0.771; in experiment [3] (setting [12]) it was 1.17. For the same molecule, the fluorescence slope in [5] was -0.349 (inactive). Further, the NADPH fluorescence slope in experiment [6] is -8.7e-06 (inactive). Moreover, in [7], the slope was 0.0029 (inactive). Further, the call in experiment [8] was inactive.
As to `CCCOc1ccc(C2NC(=O)NC2=O)cc1` (stereo unspecified), the cell count in experiment [1] came to 614. In addition, the inhibition was -8% (inactive) in experiment [1], -260% (inactive) in [2], -0.159% (inactive) in experiment [4] and -17% (inactive) in experiment [9]. This molecule had a nuclei count in [2] of 113%. Also, the z-score in [3] (setting [10]) is -0.563; in experiment [3] (setting [11]), 1.62; in experiment [3] (setting [12]), 0.505. Also, in [5], the fluorescence slope was -0.511 (inactive). The NADPH fluorescence slope in experiment [6] is -7.1e-05 (inactive). In experiment [7], the slope was 0.00583 (inactive). In addition, in experiment [8], the call was inactive.
As to `COCc1[nH]nc2c1C(c1cccc(OC)c1)C(C#N)=C(N)O2` (stereo unspecified), the cell count in experiment [1] stood at 637. Further, the inhibition in [1] was -2.3% (inactive); in experiment [2], -17.7% (inactive); in experiment [4], -2.29% (inactive); in experiment [9], 2.83% (inactive). In experiment [2], this molecule returned a nuclei count of 174%. The z-score in experiment [3] (setting [10]) was 0.403; in experiment [3] (setting [11]), -0.811; in experiment [3] (setting [12]), -1.74. In experiment [5], the fluorescence slope is -0.403 (inactive). In addition, the NADPH fluorescence slope in experiment [6] is -3.7e-05 (inactive). Besides, in experiment [7], the slope was 0.00513 (inactive). For the same molecule, in experiment [8], the call was inactive.
Turning to `COc1cccc(-c2nn3c(-c4ccccn4)nnc3s2)c1`, the cell count in [1] was determined as 630. Besides, the inhibition in experiment [1] was -8% (inactive); in experiment [2], -117% (inactive); in [4], 15.5% (inactive); in experiment [9] it was 65.3% (active). Also, in [2], the nuclei count turned out to be 150%. Besides, the z-score was 0.488 in experiment [3] (setting [10]), -0.624 in [3] (setting [11]) and -0.933 in experiment [3] (setting [12]). Also, the fluorescence slope in experiment [5] is -0.454 (inactive). Besides, the NADPH fluorescence slope in [6] is -0.000157 (inactive). Besides, in [7], the slope is 0.00706 (inactive). Moreover, the molecule was called inactive in [8].
Take `Cc1cc(C)n(C(=O)CSc2nc3ccccc3o2)n1`: the cell count in experiment [1] came out at 551. In addition, the inhibition is -6.6% (inactive) in experiment [1], -100% (inactive) in experiment [2], 19.8% (inactive) in [4] and 25.1% (inactive) in [9]. This molecule showed a nuclei count in [2] of 138%. Also, the z-score amounted to 0.355 in [3] (setting [10]), 0.587 in experiment [3] (setting [11]) and 0.0282 in [3] (setting [12]). In [5], the fluorescence slope is -0.488 (inactive). Further, in experiment [6], the NADPH fluorescence slope was -4.3e-05 (inactive). For the same molecule, in experiment [7], the slope was 0.00455 (inactive). Also, the outcome in experiment [8] was inactive.
